{"data": "Measurements of several laboratories", "MMP14": "Matrix metalloproteinase-14 (MMP14, Homo sapiens, UniProt P50281)", "CYP2E1": "Cytochrome P450 2E1 (CYP2E1, Homo sapiens, UniProt P05181)", "Kir1 channel protein": "Kir1 channel protein (Aedes aegypti, UniProt L0EQS9)", "ABHD6": "Monoacylglycerol lipase ABHD6 (ABHD6, Homo sapiens, UniProt Q9BV23)", "FLT1": "Vascular endothelial growth factor receptor 1 (FLT1, Homo sapiens, UniProt P17948)", "NTSR1": "Neurotensin receptor type 1 (NTSR1, Homo sapiens, UniProt P30989)", "PDE11A": "Dual 3',5'-cyclic-AMP and -GMP phosphodiesterase 11A (PDE11A, Homo sapiens, UniProt Q9HCR9)", "BTK": "Tyrosine-protein kinase BTK (BTK, Homo sapiens, UniProt Q06187)", "note": "Protocols differ between the studies behind these lines."}
{"Compound": "Cc1noc(-c2cc3cc(-c4nc(C(=O)NCc5ccccc5)[nH]c4C)ccc3[nH]2)n1", "target": "MMP14", "assay": "enzyme activity, inhibitor", "IC50 [nM]": "> 20000"}
{"Compound": "C=CC(=O)Nc1cc(Nc2nccc(Nc3cc(Cl)c(F)cc3C(C)(C)O)n2)c(OC)cc1N1CC[C@@H](N(C)C)C1", "target": "CYP2E1", "assay": "enzyme activity, inhibitor", "test system": "human, liver microsomes", "IC50 [nM]": "> 30000"}
{"Compound": "O=[N+]([O-])c1ccc(N2CCN(S(=O)(=O)c3ccc(F)cc3)CC2)cc1NCc1cccnc1", "target": "Kir1 channel protein", "assay": "ion flux, inhibitor", "IC50 [nM]": 470}
{"Compound": "O=C(Oc1nsnc1N1CCCCC1)N1CCOCC1", "target": "ABHD6", "assay": "enzyme activity, inhibitor, fluorescence", "setting": "lysate", "IC50 [nM]": 52}
{"Compound": "O=C(O)c1cc2ccccc2c(Cc2c(O)c(C(=O)O)cc3ccccc23)c1O", "target": "DNA polymerase eta (POLH, Homo sapiens, UniProt Q9Y253)", "assay": "enzyme activity, inhibitor", "IC50 [nM]": 79000}
{"Compound": "CC[C@H](C)[C@H](NC(C)=O)C(=O)N[C@@H](CCC(=O)O)C(=O)N[C@H](C(=O)N[C@H](C=O)CC(=O)O)[C@@H](C)O", "target": "Caspase-8 (CASP8, Homo sapiens, UniProt Q14790)", "assay": "enzyme activity, inhibitor", "IC50 [nM]": 1.74}
{"Compound": "Cc1ccc(C(=O)Nc2ccc(Oc3cc4cnn(C)c4cc3-c3cn[nH]c3)c(F)c2)c(=O)n1-c1ccc(F)cc1", "target": "FLT1", "assay": "enzyme activity, inhibitor, radiometric", "IC50 [nM]": 76}
{"Compound": "Cc1noc(-c2cc3cc(-c4nc(C(=O)NCc5ccc(=O)[nH]c5)[nH]c4C)ccc3[nH]2)n1", "target": "MMP14", "assay": "enzyme activity, inhibitor", "IC50 [nM]": "> 24000"}
{"Compound": "NC(=O)c1cccc(-c2cccc(OC(=O)NC3CCCCC3)c2)c1", "target": "Arylacetamide deacetylase (Homo sapiens, UniProt P22760)", "assay": "enzyme activity, inhibitor", "IC50 [nM]": 190}
{"Compound": "Cc1noc(-c2cc3cc(-c4cc(C(=O)NCc5ccc(C(=O)O)cc5)nn4C)ccc3[nH]2)n1", "target": "MMP14", "assay": "enzyme activity, inhibitor", "IC50 [nM]": "> 20000"}
{"Compound": "Cc1cc(Cc2cc(C)cc(C(C)(C)C)c2O)c(O)c(C(C)(C)C)c1", "target": "Sarcoplasmic/endoplasmic reticulum calcium ATPase 1 (ATP2A1, Oryctolagus cuniculus, UniProt P04191)", "assay": "ATPase activity, inhibitor, absorbance", "setting": "pH 7.3", "IC50 [nM]": 3600}
{"Compound": "COc1ccc(-c2nsc(NC(=O)[C@@H]3C[C@H]3C)c2C)cc1", "target": "Metabotropic glutamate receptor 8 (GRM8, Homo sapiens, UniProt O00222)", "assay": "calcium signal, antagonist", "IC50 [nM]": "> 12500"}
{"Compound": "CC(C)=CCCC(C)=CCn1cc(CC(P(=O)(O)O)P(=O)(O)O)nn1", "target": "Protein farnesyltransferase (Rattus norvegicus, UniProt Q02293+Q04631)", "assay": "enzyme activity, inhibitor, HPLC", "IC50 [nM]": 500000}
{"Compound": "O=[N+]([O-])c1ccc(N2CCN(S(=O)(=O)c3ccc(F)cc3)CC2)cc1NCc1ccccn1", "target": "Kir1 channel protein", "assay": "ion current, inhibitor, patch clamp", "IC50 [nM]": 35.5}
{"Compound": "Cc1cc(O)cc(C)c1C[C@H](NC(=O)[C@@H]1CCCN1C(=O)[C@H](CCCNC(=N)N)NC(=O)[C@H](CCCNC(=N)N)N(C)C(=O)CNC(=O)[C@@H](CO)NC(=O)CNC(=O)[C@H](Cc1cn(CCNC(=O)[C@H](CC(C)C)NC(=O)[C@H](CC(C)C)NC(=O)C2OC2C(=O)O)nn1)NC(=O)CN1CCN(CC(=O)O)CCN(CC(=O)O)CCN(CC(=O)O)CC1)C(=O)N[C@H](C(=O)N[C@@H](CC(C)C)C(=O)O)C(C)(C)C (mixture of isomers)", "target": "NTSR1", "assay": "ligand displacement, radioligand", "IC50 [nM]": 45}
{"Compound": "CCNC(=O)c1nc(-c2ccc3[nH]c(-c4nc(C)no4)cc3c2)c(C)[nH]1", "target": "MMP14", "assay": "enzyme activity, inhibitor", "IC50 [nM]": "> 20000"}
{"Compound": "N#Cc1ccc(N2CCN(S(=O)(=O)c3ccc(Cl)cc3)CC2)cc1NCc1ccncc1", "target": "Kir1 channel protein", "assay": "ion current, inhibitor, patch clamp", "IC50 [nM]": 39}
{"Compound": "CCC1(c2ccc(C)cc2)C(=O)N(C(=O)OC(C)C)N1C(=O)OC(C)C (stereo not drawn)", "target": "Prolyl endopeptidase (Mus musculus, UniProt Q9QUR6)", "assay": "enzyme activity, inhibitor", "IC50 [nM]": 4500}
{"Compound": "O=S(=O)(c1ccc(Cl)cc1)N1CCN(c2ccnc(NCc3ccncc3)c2)CC1", "target": "Kir1 channel protein", "assay": "ion flux, inhibitor", "IC50 [nM]": "4000 to 9000"}
{"Compound": "COc1ccc(CNc2c(CO)cnc3c(C4CC4)cc(C#N)cc23)cn1", "target": "PDE11A", "assay": "enzyme activity, inhibitor", "IC50 [nM]": "> 10000"}
{"Compound": "COc1ccc(F)cc1C(=O)NCc1ccc(-c2nn([C@@H](C)C(F)(F)F)c(N)c2C(N)=O)cc1", "target": "BTK", "assay": "phosphorylation in cells, inhibitor", "IC50 [nM]": 3.9}
{"Compound": "COc1cc(C[C@H]2C(=O)OC[C@@H]2Cc2ccc(OC)c(OC)c2)ccc1O", "target": "PDE11A", "assay": "enzyme activity, inhibitor", "IC50 [nM]": "> 20000"}
{"Compound": "Cc1noc(-c2cc3cc(-c4nc(C(=O)NCC5CCOCC5)[nH]c4C)ccc3[nH]2)n1", "target": "MMP14", "assay": "enzyme activity, inhibitor", "IC50 [nM]": "> 20000"}
{"Compound": "O=[N+]([O-])c1ccc(N2CCN(S(=O)(=O)c3ccc(F)cc3)CC2)cc1NCc1ccco1", "target": "Kir1 channel protein", "assay": "ion flux, inhibitor", "IC50 [nM]": 1290}
{"Compound": "COc1ccc2c(Oc3ccc4c(C(=O)Nc5ccccc5N)cccc4c3)ccnc2c1", "target": "RAC-beta serine/threonine-protein kinase (AKT2, Homo sapiens, UniProt P31751)", "assay": "enzyme activity, inhibitor", "IC50 [nM]": "> 500"}
{"Compound": "O=S(=O)(c1ccc(F)cc1)N1CCN(c2cccc(NCc3ccncc3)c2)CC1", "target": "Kir1 channel protein", "assay": "ion flux, inhibitor", "IC50 [nM]": "4000 to 9000"}
{"Compound": "COc1cc2c(NC3CCN(C)CC3)nc(N3CCCN(C)CC3)nc2cc1OCCOCCN(C)C", "target": "Lysine-specific demethylase 4E (KDM4E, Homo sapiens, UniProt B2RXH2)", "assay": "enzyme activity, inhibitor", "IC50 [nM]": "> 57000"}
{"Compound": "CN1CCN(c2ccc(Nc3ncc4cc(C#N)c(=O)n(C5CCCC5)c4n3)cc2)CC1", "target": "BTK", "assay": "enzyme activity, inhibitor", "IC50 [nM]": 421}
{"Compound": "O=[N+]([O-])c1ccc(N2CCN(S(=O)(=O)c3ccc(F)cc3)CC2)cc1NCc1ccncc1", "target": "Kir1 channel protein", "assay": "ion flux, inhibitor", "IC50 [nM]": 390}
{"Compound": "Cc1cc(O)cc(C)c1C[C@H](NC(=O)[C@@H]1CCCN1C(=O)[C@H](CCCNC(=N)N)NC(=O)[C@H](CCCNC(=N)N)N(C)C(=O)CNC(=O)[C@@H](CO)NC(=O)CNC(=O)[C@H](Cc1cn(CCNC(=O)[C@H](CCCNC(=N)N)NC(=O)[C@H](CC(C)C)NC(=O)C2OC2C(=O)O)nn1)NC(=O)CN1CCN(CC(=O)O)CCN(CC(=O)O)CCN(CC(=O)O)CC1)C(=O)N[C@H](C(=O)N[C@@H](CC(C)C)C(=O)O)C(C)(C)C (mixture of isomers)", "target": "NTSR1", "assay": "ligand displacement, radioligand", "IC50 [nM]": 73}
{"Compound": "O=C(Oc1nsnc1N1CCc2ccccc2C1)N1CCCCC1", "target": "ABHD6", "assay": "enzyme activity, inhibitor, fluorescence", "setting": "lysate", "IC50 [nM]": 460}
{"Compound": "Cc1cnc(-c2ccc(-c3ccc(NC(=O)Nc4c(F)cc(F)cc4F)cc3F)c3c2C(=O)NC3)[nH]1", "target": "FLT1", "assay": "enzyme activity, inhibitor", "IC50 [nM]": "> 1000"}
{"Compound": "Cn1cc(-c2cc3cc(-c4cc(C(=O)NCc5ccc(C(=O)O)cc5)nn4C)ccc3[nH]2)cn1", "target": "MMP14", "assay": "enzyme activity, inhibitor", "IC50 [nM]": "> 20000"}
{"Compound": "O=c1c(O)c(-c2ccc(O)c(O)c2)oc2cc(O)cc(O)c12", "target": "CYP2E1", "assay": "enzyme activity, inhibitor, HPLC", "IC50 [nM]": 104000}
{"Compound": "O=[N+]([O-])c1ccc(N2CCN(S(=O)(=O)c3ccc(Cl)cc3)CC2)cc1NCc1ccncc1", "target": "Kir1 channel protein", "assay": "ion flux, inhibitor", "IC50 [nM]": 750}
{"Compound": "CSc1ccc(/C=C2/C(C)=C(CC(=O)O)c3cc(F)ccc32)cc1", "target": "PDE11A", "assay": "enzyme activity, inhibitor", "IC50 [nM]": "> 100000"}
